# Laboratory results: article PMC3404467 (Journal of Medicinal Chemistry, 2012)
# Columns and labels:
# hNPFF1R [1] = target: T1, hNPFF1R (Homo sapiens, UniProt Q9GZQ6); assay: IP accumulation assay, wt hNPFF1R in COS-7 cells with chimeric G-protein; type: cell-based; conditions: for functional behaviour at NPFF1R: IP accumulation assays; for functional behaviour at NPFF1R / IP accumulation at NPFF1R: wt NPFF1R; for x-fold: wt hNPFF1R, EC50(compound)/EC50(endogenous ligand NPVF at wt); for IP accumulation at NPFF1R: at 10 μM
# T1 sequence (Q9GZQ6 whole entry): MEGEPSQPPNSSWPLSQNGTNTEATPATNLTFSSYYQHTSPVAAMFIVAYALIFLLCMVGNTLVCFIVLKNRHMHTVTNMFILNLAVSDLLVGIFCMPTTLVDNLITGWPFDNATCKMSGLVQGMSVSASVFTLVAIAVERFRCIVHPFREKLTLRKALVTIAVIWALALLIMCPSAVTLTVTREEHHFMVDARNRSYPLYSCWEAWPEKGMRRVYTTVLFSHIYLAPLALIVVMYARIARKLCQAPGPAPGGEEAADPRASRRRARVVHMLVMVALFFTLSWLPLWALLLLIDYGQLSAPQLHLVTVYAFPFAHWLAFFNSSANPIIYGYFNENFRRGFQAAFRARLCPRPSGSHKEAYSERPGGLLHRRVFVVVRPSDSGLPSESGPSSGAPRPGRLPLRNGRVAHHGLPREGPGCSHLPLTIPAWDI
# human NPFF2 receptor = human NPFF2 receptor (Homo sapiens, UniProt Q9Y5X5); assay: IP accumulation assay, wt hNPFF2R in COS-7 cells with chimeric G-protein; type: cell-based; conditions: for functional behaviour at NPFF2R: IP accumulation assays, wt NPFF2R; for x-fold: wt hNPFF2R, EC50(compound)/EC50(NPFF at wt)
# Chain of human NPFF2 receptor (Q9Y5X5 whole entry): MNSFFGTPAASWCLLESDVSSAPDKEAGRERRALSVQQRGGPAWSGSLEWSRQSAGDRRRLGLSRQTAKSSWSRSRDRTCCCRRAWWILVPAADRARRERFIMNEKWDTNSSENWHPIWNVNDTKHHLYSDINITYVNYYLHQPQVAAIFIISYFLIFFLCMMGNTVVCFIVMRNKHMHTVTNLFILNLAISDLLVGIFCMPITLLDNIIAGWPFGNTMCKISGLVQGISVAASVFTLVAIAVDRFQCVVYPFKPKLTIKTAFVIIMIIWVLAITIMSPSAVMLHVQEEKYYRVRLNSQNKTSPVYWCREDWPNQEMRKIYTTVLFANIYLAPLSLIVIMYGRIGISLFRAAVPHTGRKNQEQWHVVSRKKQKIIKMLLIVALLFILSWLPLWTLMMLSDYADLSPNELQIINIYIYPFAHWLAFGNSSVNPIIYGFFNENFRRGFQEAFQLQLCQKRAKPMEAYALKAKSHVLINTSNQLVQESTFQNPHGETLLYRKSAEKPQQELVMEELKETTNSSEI
# Y^7.35A_hNPFF2R = Y^7.35A_hNPFF2R (Homo sapiens, UniProt Q9Y5X5, Y417A); assay: IP accumulation assay, Y^7.35A mutant of hNPFF2R; type: cell-based; conditions: Y^7.35A hNPFF2R; ratio to EC50 of NPFF at wt
# Chain of Y^7.35A_hNPFF2R (Q9Y5X5 whole entry Y417A): as the sequence (Q9Y5X5 whole entry) above, with Y417A counted along it
# hNPFF1R [2] = target: T1, hNPFF1R; conditions: CHO-hNPFF1R cells, up to 10 μM; cited from earlier work
# hNPFF2R = conditions: cited from earlier work
# Y^5.38A hNPFF2 receptor = Y^5.38A hNPFF2 receptor (Homo sapiens, UniProt Q9Y5X5, Y321A); assay: IP accumulation assay, Y^5.38A mutant of hNPFF2R; type: cell-based; conditions: Y^5.38A hNPFF2R; ratio to EC50 of NPFF at wt
# Chain of Y^5.38A hNPFF2 receptor (Q9Y5X5 whole entry Y321A): as the sequence (Q9Y5X5 whole entry) above, with Y321A counted along it
# D^6.59A_hNPFF2R = D^6.59A_hNPFF2R (Homo sapiens, UniProt Q9Y5X5, D400A); assay: IP accumulation assay, D^6.59A mutant of hNPFF2R; type: cell-based; conditions: D^6.59A hNPFF2R; ratio to EC50 of NPFF at wt
# Chain of D^6.59A_hNPFF2R (Q9Y5X5 whole entry D400A): as the sequence (Q9Y5X5 whole entry) above, with D400A counted along it
# Y^7.33A_hNPFF2R = Y^7.33A_hNPFF2R (Homo sapiens, UniProt Q9Y5X5, Y415A); assay: IP accumulation assay, Y^7.33A mutant of hNPFF2R; type: cell-based; conditions: Y^7.33A hNPFF2R; ratio to EC50 of NPFF at wt
# Chain of Y^7.33A_hNPFF2R (Q9Y5X5 whole entry Y415A): as the sequence (Q9Y5X5 whole entry) above, with Y415A counted along it
# hNPFF1R [3] = target: T1, hNPFF1R; assay: Antagonism: NPVF concentration-response curves; type: cell-based; conditions: against NPVF
# COS-7 cells = assay: Resazurin-based cell viability assay; parameters: species or system African Green Monkey; conditions: 2 h incubation, at high compound concentrations
# Summary of the method: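 COS-7 cells seeded 30,000/well, grown to subconfluency, exposed 2 h to varying concentrations in DMEM (4.5 g/L glucose, L-glutamine, 10% heat-inactivated FCS). Controls were 70% EtOH for 10 min and FCS medium. Cells were washed twice in serum-free medium, then given 10% resazurin in serum-free medium for 2 h at 37°C. Resorufin fluorescence was read at ex 550/em 595 nm. Two independent experiments, triplicates; IC50 derived.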
# [4] = rats, spinal nerve ligation; cited from earlier work
functional behaviour at NPFF1R (hNPFF1R [1]),x-fold (hNPFF1R [1]),functional behaviour at NPFF2R (human NPFF2 receptor),x-fold (human NPFF2 receptor),x-fold (Y^7.35A_hNPFF2R),IP accumulation at NPFF1R (hNPFF1R [1]),x-fold (Y^5.38A hNPFF2 receptor),x-fold (D^6.59A_hNPFF2R),x-fold (Y^7.33A_hNPFF2R),Schild plot slope (hNPFF1R [3]),EC50 (human NPFF2 receptor),SMILES,activity in cAMP accumulation assay (hNPFF1R [2]),"effect on stimulation of [^35S]GTPγS binding (hNPFF2R; hNPFF2R membranes, up to 100 μM)",right-shift of concentration-effect curves of NPFF (hNPFF2R; in the presence of high concentrations of RF9),cytotoxicity (relative cell viability) (COS-7 cells),antinociceptive effect on mechanical allodynia [4]
competitive antagonism,–,full agonists,175 fold,177 fold,no IP accumulation,1440 fold,5211 fold,4901 fold,1.04 ± 0.19,–,N=C(N)N/N=C/C12CC3CC(CC(C3)C1)C2 [AC-970],–,–,–,cytotoxic effect,reversing established mechanical allodynia
partial agonists,310 fold,full agonists,1291 fold,–,–,–,–,–,–,–,N=C(N)N/N=C/c1ccc(Br)c(Br)c1 [AC-093],–,–,–,cytotoxic effect,–
full agonist,3308 fold,full agonists,977 fold,738 fold,–,–,–,–,–,1160 ± 638 nM,N=C(N)N/N=C/c1ccc(-c2ccc(Br)cc2C(F)(F)F)o1 [AC-216],–,–,–,cytotoxic effect,–
partial agonists,–,full agonists,–,–,–,–,–,–,–,–,N=C(N)N/N=C/c1ccc(Cl)c(C(F)(F)F)c1 [AC-099],–,–,–,–,–
competitive antagonist,–,partial agonist,137 fold,66 fold,no IP accumulation,–,–,–,0.89 ± 0.05,–,"NC(N)=NCCC[C@@H](NC(=O)C(c1ccccc1)c1ccccc1)C(=O)NCc1ccc(O)cc1 [BIBP3226, (R)-N(2)-(diphenylacetyl)-N-[(4-hydroxyphenyl)-methyl]-argininamide, reference compound]",–,–,–,–,–

SMILES,functional behaviour at NPFF1R (hNPFF1R [1]),x-fold (hNPFF1R [1]),functional behaviour at NPFF2R (human NPFF2 receptor),x-fold (human NPFF2 receptor),x-fold (Y^7.35A_hNPFF2R),IP accumulation at NPFF1R (hNPFF1R [1]),x-fold (Y^5.38A hNPFF2 receptor),x-fold (D^6.59A_hNPFF2R),x-fold (Y^7.33A_hNPFF2R),Schild plot slope (hNPFF1R [3]),EC50 (human NPFF2 receptor),activity in cAMP accumulation assay (hNPFF1R [2]),"effect on stimulation of [^35S]GTPγS binding (hNPFF2R; hNPFF2R membranes, up to 100 μM)",right-shift of concentration-effect curves of NPFF (hNPFF2R; in the presence of high concentrations of RF9),cytotoxicity (relative cell viability) (COS-7 cells),antinociceptive effect on mechanical allodynia [4]
"N=C(N)NCCC[C@H](NC(=O)C12CC3CC(CC(C3)C1)C2)C(=O)N[C@@H](Cc1ccccc1)C(N)=O [RF9, 1-Adamantanecarbonyl-RF-NH2, reference compound]",agonistic activity,41 fold,agonistic activity,222 fold,277 fold,–,–,–,–,–,–,inactive,no effect,~ 160 fold,–,–
